In the experiment the test system is NCI-H23. Nature of the experiment: Transfection efficiency in NCI-H23 lung cancer cell line was determined. It is filed as functional, cell-based. Conditions: Homo sapiens. The essentials:
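Cationic lipid/cholesterol 1:1 liposomes hydrated in PBS and bath-sonicated (twice 15 min, 65–68 °C; DOTAP/Chol at 37 °C). Lipoplexes with pGL3 (SV40-luciferase) at 2:1 charge ratio, 30 min at 22 °C in Optimem. NCI-H23 cells in RPMI 1640/10% FBS, 20 000 cells/well seeded 24 h before. Exposed 1 h, then medium added for 24 h. Lysate luciferase measured by luminometer, protein by BCA. Triplicate or quadruplicate, mean ± 1 SD.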
As to `CCCCCCCCCCCCCCCCCC(=O)OCC(COC(=O)CCCCCCCCCCCCCCCCC)[n+]1c(C)cc(C)cc1C`, the Activity entry is reported as “A”.

For `CCCCCCCCCCCCCCCC(=O)Oc1ccc(CC[n+]2c(C)cc(C)cc2C)cc1OC(=O)CCCCCCCCCCCCCCC`, the Activity result is reported as “A”. `CCCCCCCCCCCC(=O)OCC(COC(=O)CCCCCCCCCCC)[n+]1c(C)cc(C)cc1C`: the Activity entry is “A”. On to `CCCCCCCCCCCCCC(=O)OCC(COC(=O)CCCCCCCCCCCCC)[n+]1c(C)cc(C)cc1C`, for which the Activity entry is reported as “A”. For the compound `CCCCCCCCCCCC(=O)Oc1ccc(CC[n+]2c(C)cc(C)cc2C)cc1OC(=O)CCCCCCCCCCC`, the Activity result is “A”. Consider `CCCCCCCCCC(=O)Oc1ccc(CC[n+]2c(C)cc(C)cc2C)cc1OC(=O)CCCCCCCCC`, for which the Activity entry is given as “A”. As to `CCCCCCCC(=O)Oc1ccc(CC[n+]2c(C)cc(C)cc2C)cc1OC(=O)CCCCCCC`, the Activity result is given as “A”. Take `CCCCCCCCCCCCCCCCCC(=O)Oc1ccc(CC[n+]2c(C)cc(C)cc2C)cc1OC(=O)CCCCCCCCCCCCCCCCC`: the Activity entry is reported as “A”. Take `CCCCCCCCCCCCCCCC(=O)OCC(COC(=O)CCCCCCCCCCCCCCC)[n+]1c(C)cc(C)cc1C`: the Activity entry is given as “A”. To `CCCCCCCCCCCCCC(=O)Oc1ccc(CC[n+]2c(C)cc(C)cc2C)cc1OC(=O)CCCCCCCCCCCCC` belongs “A”.

For the origin of these results see ChEMBL document CHEMBL1148285, “Pyridinium cationic lipids in gene delivery: a structure-activity correlation study” (J Med Chem, 2004).
